Test results: ChEMBL document CHEMBL2384906, “Biological activity, design, synthesis and structure activity relationship of some novel derivatives of curcumin containing sulfonamides” (Eur J Med Chem, 2013)
Converted amounts (≈) assume the structure as drawn. The source made the active and inactive calls. The rule behind the calls is not given here.

Experiments:
Aspergillus flavus [1] = assay: Antifungal activity against Aspergillus flavus MTCC 1021 assessed as zone of inhibition at 80 uM after 48 hrs by disc diffusion method; format: functional; settings: MTCC 1021, 48 h, read-out: IZ
How it was run: (§1)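 Spores from 4-day potato dextrose agar cultures, suspended in sterile water at 1.5 × 10⁵ CFU/mL. 0.2 mL was spread on potato dextrose agar. 5 mm filter-paper discs soaked with test compound were laid on the lawn. Incubation was 48 h at 28 °C, then the inhibition zone was measured in mm. Fluconazole was the positive control and acetone the negative control.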

Bacillus cereus [2] = assay: Antimicrobial activity against Bacillus cereus MTCC 7350 assessed as diameter of inhibition zone at 40 uM after 24 hrs by Kirby -Baur disc diffusion method; format: functional
How it was run: (§2)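 Kirby-Bauer disc diffusion was used. Acetone stocks (160 µM) were serially doubled down to 80, 40 and 20 µM. 4 µL of each went onto 5 mm sterile paper discs, which were dried 30 min at 50 °C. Inoculum was 1.5 × 10⁸ CFU/mL diluted to 3 × 10² CFU/mL, and 50 µL was spread on Mueller-Hinton agar. After 24 h at 37 °C the inhibition-zone diameter was measured. Ciprofloxacin served as positive control.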

Aspergillus flavus [3] = assay: Antifungal activity against Aspergillus flavus MTCC 1021 assessed as zone of inhibition at 20 uM after 48 hrs by disc diffusion method; format: functional; settings: MTCC 1021, 48 h, read-out: IZ; how it was run: as §1
Aspergillus niger [4] = assay: Antifungal activity against Aspergillus niger MTCC 1108 assessed as zone of inhibition at 20 uM after 48 hrs by disc diffusion method; format: functional; how it was run: as §1
Curvularia lunata [5] = assay: Antifungal activity against Curvularia lunata MTCC 581 after 48 hrs; format: functional; settings: MTCC 581, 48 h
Aspergillus flavus [6] = assay: Antifungal activity against Aspergillus flavus MTCC 1021 after 48 hrs; format: functional; settings: MTCC 1021, 48 h
Staphylococcus aureus [7] = assay: Antimicrobial activity against Staphylococcus aureus ATCC 11632 assessed as diameter of inhibition zone at 80 uM after 24 hrs by Kirby -Baur disc diffusion method; format: functional; settings: ATCC 11632, 24 h, read-out: DIZ; how it was run: as §2
Aspergillus niger [8] = assay: Antifungal activity against Aspergillus niger MTCC 1108 assessed as zone of inhibition at 40 uM after 48 hrs by disc diffusion method; format: functional; settings: MTCC 1108, 48 h, read-out: IZ; how it was run: as §1
HCT-116 = assay: Cytotoxicity against human HCT116 cells after 24 hrs by MTT assay; format: functional, cell-based
How it was run: (§3)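 The MTT assay seeded 5 × 10⁴ cells per well and grew them 24 h in RPMI 1640 with compound at 2.5–200 µM. Medium without cells was the blank and adriamycin the positive control. MTT was added for 4 h at 37 °C, formazan was solubilised, and absorbance was read at 570 nm. IC50 is the concentration that cuts viability 50% against untreated cells.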

Aspergillus niger [9] = assay: Antifungal activity against Aspergillus niger MTCC 1108 after 48 hrs; format: functional; settings: MTCC 1108, 48 h
Bacillus cereus [10] = assay: Antimicrobial activity against Bacillus cereus MTCC 7350 assessed as diameter of inhibition zone at 20 uM after 24 hrs by Kirby -Baur disc diffusion method; format: functional; how it was run: as §2
Mus musculus = assay: Antiinflammatory activity in mouse assessed as inhibition of carrageenan-induced increase in paw volume at 200 mg/kg administered 1 hr prior to carrageenan challenge measured after 3 hrs relative to control; format: functional
How it was run: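 Mice were fasted 2 h and placed in groups of five. Controls received saline i.p. Phenylbutazone was given at 100 mg/kg i.p., curcumin at 200 mg/kg i.p., and derivatives at 200 mg/kg. After 1 h, 0.1 mL of 1% carrageenan in saline was injected subplantar into the right hind paw. Paw volume was followed by plethysmometer for 3 h, and % inhibition was calculated as (Vc − Vt)/Vc × 100.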

Escherichia coli [11] = assay: Antimicrobial activity against Escherichia coli ATCC 35218 after 24 hrs by broth micro serial dilution method; format: functional; settings: ATCC 35218, 24 h
How it was run: (§4)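 This was broth microdilution in autoclaved Mueller-Hinton broth. 150 µL of compound per well was serially diluted […], and 50 µL of test organism was added. Plates were incubated 24 h at 37 °C and optical density was read.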

Escherichia coli [12] = assay: Antimicrobial activity against Escherichia coli ATCC 35218 assessed as diameter of inhibition zone at 80 uM after 24 hrs by Kirby -Baur disc diffusion method; format: functional; how it was run: as §2
Salmonella typhi [13] = assay: Antimicrobial activity against Salmonella typhi ATCC 23564 assessed as diameter of inhibition zone at 80 uM after 24 hrs by Kirby -Baur disc diffusion method; format: functional; settings: Salmonella enterica subsp. enterica serovar Typhi
Pseudomonas aeruginosa [14] = assay: Antimicrobial activity against Pseudomonas aeruginosa ATCC 15499 after 24 hrs by broth micro serial dilution method; format: functional; settings: ATCC 15499, 24 h; how it was run: as §4
Trichoderma viride [15] = assay: Antifungal activity against Trichoderma viride MTCC 1107 assessed as zone of inhibition at 40 uM after 48 hrs by disc diffusion method; format: functional; settings: MTCC 1107, 48 h, read-out: IZ; how it was run: as §1
Salmonella typhi [16] = assay: Antimicrobial activity against Salmonella typhi ATCC 23564 after 24 hrs by broth micro serial dilution method; format: functional; settings: Salmonella enterica subsp. enterica serovar Typhi
Curvularia lunata [17] = assay: Antifungal activity against Curvularia lunata MTCC 581 assessed as zone of inhibition at 40 uM after 48 hrs by disc diffusion method; format: functional; settings: MTCC 581, 48 h, read-out: IZ; how it was run: as §1
Staphylococcus aureus [18] = assay: Antimicrobial activity against Staphylococcus aureus ATCC 11632 assessed as diameter of inhibition zone at 20 uM after 24 hrs by Kirby -Baur disc diffusion method; format: functional; how it was run: as §2
Aspergillus niger [19] = assay: Antifungal activity against Aspergillus niger MTCC 1108 assessed as zone of inhibition at 80 uM after 48 hrs by disc diffusion method; format: functional; settings: MTCC 1108, 48 h, read-out: IZ; how it was run: as §1
Trichoderma viride [20] = assay: Antifungal activity against Trichoderma viride MTCC 1107 assessed as zone of inhibition at 20 uM after 48 hrs by disc diffusion method; format: functional; settings: MTCC 1107, 48 h, read-out: IZ; how it was run: as §1
Aspergillus flavus [21] = assay: Antifungal activity against Aspergillus flavus MTCC 1021 assessed as zone of inhibition at 40 uM after 48 hrs by disc diffusion method; format: functional; settings: MTCC 1021, 48 h, read-out: IZ; how it was run: as §1
Staphylococcus aureus [22] = assay: Antimicrobial activity against Staphylococcus aureus ATCC 11632 assessed as diameter of inhibition zone at 40 uM after 24 hrs by Kirby -Baur disc diffusion method; format: functional; how it was run: as §2
Trichoderma viride [23] = assay: Antifungal activity against Trichoderma viride MTCC 1107 after 48 hrs; format: functional; settings: MTCC 1107, 48 h
Pseudomonas aeruginosa [24] = assay: Antimicrobial activity against Pseudomonas aeruginosa ATCC 15499 assessed as diameter of inhibition zone at 80 uM after 24 hrs by Kirby -Baur disc diffusion method; format: functional; how it was run: as §2
Bacillus cereus [25] = assay: Antimicrobial activity against Bacillus cereus MTCC 7350 assessed as diameter of inhibition zone at 80 uM after 24 hrs by Kirby -Baur disc diffusion method; format: functional; settings: MTCC 7350, 24 h, read-out: DIZ; how it was run: as §2
QG-56 = assay: Cytotoxicity against human QG56 cells after 24 hrs by MTT assay; format: functional, cell-based; how it was run: as §3
HepG2 = assay: Cytotoxicity against human HepG2 cells after 24 hrs by MTT assay; format: functional, cell-based; how it was run: as §3
Staphylococcus aureus [26] = assay: Antimicrobial activity against Staphylococcus aureus ATCC 11632 after 24 hrs by broth micro serial dilution method; format: functional; settings: ATCC 11632, 24 h; how it was run: as §4
Curvularia lunata [27] = assay: Antifungal activity against Curvularia lunata MTCC 581 assessed as zone of inhibition at 20 uM after 48 hrs by disc diffusion method; format: functional; settings: MTCC 581, 48 h, read-out: IZ; how it was run: as §1
HeLa = assay: Cytotoxicity against human HeLa cells after 24 hrs by MTT assay; format: functional, cell-based; how it was run: as §3
Trichoderma viride [28] = assay: Antifungal activity against Trichoderma viride MTCC 1107 assessed as zone of inhibition at 80 uM after 48 hrs by disc diffusion method; format: functional; settings: MTCC 1107, 48 h, read-out: IZ; how it was run: as §1
Curvularia lunata [29] = assay: Antifungal activity against Curvularia lunata MTCC 581 assessed as zone of inhibition at 80 uM after 48 hrs by disc diffusion method; format: functional; settings: MTCC 581, 48 h, read-out: IZ; how it was run: as §1
Bacillus cereus [30] = assay: Antimicrobial activity against Bacillus cereus MTCC 7350 after 24 hrs by broth micro serial dilution method; format: functional; settings: MTCC 7350, 24 h; how it was run: as §4

SMILES | zone of inhibition at 80 µM (Aspergillus flavus [1]) [mm] | diameter of the inhibition zone (DIZ) (Bacillus cereus [2]) | zone of inhibition at 20 µM (Aspergillus flavus [3]) [mm] | MIC (Curvularia lunata [5]) [µM] | MIC (Aspergillus flavus [6]) [µM] | zone of inhibition at 80 µM (Staphylococcus aureus [7]) [mm] | zone of inhibition at 40 µM (Aspergillus niger [8]) [mm] | IC50 (HCT-116) | MIC (Aspergillus niger [9]) [µM] | diameter of the inhibition zone (DIZ) (Bacillus cereus [10]) | inhibition in vivo at 200 mg/kg (Mus musculus) [%] | MIC (Escherichia coli [11]) [µM] | diameter of the inhibition zone (DIZ) (Escherichia coli [12]) | diameter of the inhibition zone (DIZ) (Salmonella typhi [13]) | MIC (Pseudomonas aeruginosa [14]) [µM] | zone of inhibition at 40 µM (Trichoderma viride [15]) [mm] | MIC (Salmonella typhi [16]) | zone of inhibition at 40 µM (Curvularia lunata [17]) [mm] | diameter of the inhibition zone (DIZ) (Staphylococcus aureus [18]) | zone of inhibition at 80 µM (Aspergillus niger [19]) [mm] | other results
COc1ccc(NS(=O)(=O)c2ccc(/N=N/C(C(=O)/C=C/c3ccc(O)c(OC)c3)=C(O)\C=C\c3ccc(O)c(OC)c3)cc2)nn1 | 15 | inactive | 11 | 20 (≈ 13.2 µg/mL) | 40 (≈ 26.4 µg/mL) | 11 | 9 | Not Active | > 80 | inactive | 29 | > 80 | inactive | inactive | > 80 | 16 | inactive | 16 | inactive | 12 | inhibition zone (IZ) (Aspergillus niger [4]): inactive; zone of inhibition at 20 µM (Trichoderma viride [20]): 12 mm; zone of inhibition at 40 µM (Aspergillus flavus [21]): 12 mm; zone of inhibition at 40 µM (Staphylococcus aureus [22]; ATCC 11632, 24 h, read-out: DIZ): 9 mm; MIC (Trichoderma viride [23]): 20 µM (≈ 13.2 µg/mL); diameter of the inhibition zone (DIZ) (Pseudomonas aeruginosa [24]): inactive; zone of inhibition at 80 µM (Bacillus cereus [25]): 9 mm; IC50 (QG-56): > 100 µM; IC50 (HepG2): > 100 µM; MIC (Staphylococcus aureus [26]): > 80 µM; zone of inhibition at 20 µM (Curvularia lunata [27]): 12 mm; IC50 (HeLa): 100 µM; zone of inhibition at 80 µM (Trichoderma viride [28]): 19 mm; zone of inhibition at 80 µM (Curvularia lunata [29]): 19 mm; MIC (Bacillus cereus [30]): > 80 µM
COc1cc(/C=C/C(=O)C(/N=N/c2ccc(S(=O)(=O)Nc3nc(C)cc(C)n3)cc2)=C(O)/C=C/c2ccc(O)c(OC)c2)ccc1O | 14 | inactive | 11 | 20 (≈ 13.2 µg/mL) | 40 (≈ 26.3 µg/mL) | 10 | 12 | Not Active | 40 (≈ 26.3 µg/mL) | inactive | 33.8 | > 80 | inactive | inactive | > 80 | 19 | inactive | 19 | inactive | 14 | zone of inhibition at 20 µM (Aspergillus niger [4]; MTCC 1108, 48 h, read-out: IZ): 9 mm; zone of inhibition at 20 µM (Trichoderma viride [20]): 18 mm; zone of inhibition at 40 µM (Aspergillus flavus [21]): 13 mm; diameter of the inhibition zone (DIZ) (Staphylococcus aureus [22]): inactive; MIC (Trichoderma viride [23]): 20 µM (≈ 13.2 µg/mL); diameter of the inhibition zone (DIZ) (Pseudomonas aeruginosa [24]): inactive; zone of inhibition at 80 µM (Bacillus cereus [25]): 11 mm; IC50 (QG-56): 100 µM; IC50 (HepG2): > 100 µM; MIC (Staphylococcus aureus [26]): > 80 µM; zone of inhibition at 20 µM (Curvularia lunata [27]): 18 mm; IC50 (HeLa): 50 µM; zone of inhibition at 80 µM (Trichoderma viride [28]): 22 mm; zone of inhibition at 80 µM (Curvularia lunata [29]): 22 mm; MIC (Bacillus cereus [30]): > 80 µM
